Tb MetRS inh: T. brucei MetRS inhibitors, primary screen, biochemical, luminescence; methionyl-tRNA synthetase (Trypanosoma brucei brucei); purified T. brucei MetRS, ATP depletion, Kinase-Glo luminescence; inhibition, % at 11.9 µM; 0.4% of 360,000 active;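 active = inhibition above a per-plate cutoff of the control wells' mean inhibition plus 3 SD, cut at about 5.5% in these data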
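System: purified T. brucei MetRS enzyme / Detection: Kinase-Glo luciferase luminescence reporting remaining unconsumed ATP / Medium: HEPES buffer with MgCl2, KCl, DTT, spermine, BSA, pyrophosphatase / Replication: singlicate, one well per compound / Evaluation: percent inhibition relative to median high and low control wells / Schedule: 2 h aminoacylation at 25 °C after 15 min preincubation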
Lipid droplet: inhibitors of hepatocyte lipid droplet formation, primary screen, imaging, high-throughput imaging, BODIPY stain; inhibition, % at 6.5 µM; 0.4% of 240,000 active; AML12 mouse hepatocytes, oleate lipid droplets;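 active = lipid droplet intensity inhibited by at least 50%, with more than 500 cells counted; inconclusive = wells with under 300 cells, treated as cytotoxic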
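Test system: AML12 hepatocytes (mouse); reagent: oleate loading, 100 µM; dosing: one dose, 6.5 µM compound; incubation: overnight exposure; signal: fluorescence imaging, 20x objective, two fields per well; read-out basis: % inhibition of corrected integrated BODIPY droplet signal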
HCV core dimer: inhibitors of HCV core protein dimerization, primary screen, biochemical, TR-FRET, high-throughput; TR-FRET GST/Flag-core106 dimerization, 1536-well; inhibition, % at 5 µM; 0.33% of 300,000 active; AID 1899, 2009;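 active = inhibition above the mean of all tested compounds plus 3 SD, set per screening campaign, cut at about 45% in these data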
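Assay system: Tagged HCV core106 pair (GST and Flag) | Buffer or medium: KF-containing HEPES buffer, pH 7.45, DTT, CHAPS, BSA | Also added: Eu donor and XL665 acceptor anti-tag antibodies | Dosing: One concentration, 5 µM, in 0.5% DMSO | Timing: 4 h at 22.5 °C | Technique: TR-FRET 671 and 617 nm emission | Repeats: Singlicate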
HCV NS3 hel inh: inhibitors of HCV NS3 helicase, primary screen, biochemical, Cy5 molecular beacon fluorescence; AID 1800, 2009; 0.56% of 290,000 active; NS3 helicase DNA unwinding; Hepatitis C virus NS3 helicase; inhibition, % at 10.9 µM;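 active = inhibition above the mean of all tested compounds plus 3 SD, set per campaign, cut at about 35% in these data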
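Control set: DMSO versus 110 µM thioflavine S; Material: NS3 helicase fragment of HCV; Measured by: Cy5 fluorescence at 0 and 60 min, beacon hairpin quenching; Read-out basis: percent inhibition from t60/t0 fluorescence ratio; Times: reaction time 60 min, 25 °C; Repeats: single replicate; Compound dosing: single dose, 10.9 µM nominal final, DMSO 0.8% final.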
A number is an active result; – = inactive; ? = inconclusive; · = no result shown. Only some compounds are listed: those with a hit (about 1.3% of all), similar ones and a draw of the others.

SMILES | Tb MetRS inh | Lipid droplet | HCV core dimer | HCV NS3 hel inh
O=C(CCSc1ccc(Cl)cc1)c1ccco1 | – | – | – | –
CN=C1NN=C(c2cc(C)n(-c3c(C)n(C)n(-c4ccccc4)c3=O)c2C)CS1 | – | – | – | –
O=C(N=Nc1c(O)[nH]c2ccc([N+](=O)[O-])cc12)c1cc(-c2ccccc2Cl)nc2ccccc12 | – | – | 47 | –
Cc1ccc(-n2nnnc2SCC(=O)Nc2ccc3c(c2)OCCO3)cc1C | – | – | – | –
N#Cc1cc(C(=O)c2cc(F)ccc2O)cn(-c2nccs2)c1=O | – | – | 48 | –
S=c1[nH]nc(-c2ccc(Cl)cc2)n1/N=C/C=C/c1ccco1 | – | – | – | –
C=C(NC(=O)C(=C)NC(=O)c1csc(C2=NC3c4csc(n4)C4NC(=O)c5csc(n5)C(C(C)(O)C(C)O)NC(=O)C5CSC(=N5)/C(=C/C)NC(=O)C(C(C)O)NC(=O)c5csc(n5)C3(CC2)NC(=O)C(C)NC(=O)C(=C)NC(=O)C(=C)NC(=O)C(C(C)C)NC2C=Cc3c(C(C)O)cc(nc3C2O)C(=O)OC4C)n1)C(N)=O (stereo not drawn) | – | · | · | ·
Cc1cc(/C=C2/C(=O)NN(c3ccccc3)C2=O)c(C)n1-c1ccc(O)cc1 | – | – | – | –
COC(=O)c1c(NC(=O)COC(=O)c2ccccc2O)sc2c1CCCCC2 | – | – | – | –
COc1ccc(NC(=O)c2ccc(N3C(=O)C4CC=C(Cl)CC4C3=O)cc2)cc1 (stereo not drawn) | – | – | – | –
O=C(CSc1ccc(Cl)cc1)c1ccco1 | – | · | 49 | –
O=C1c2ccccc2C(c2nnnn2Cc2ccccc2)N1CCCN1CCOCC1 (stereo not drawn) | – | · | · | ·
N#Cc1ccccc1CSc1nc2ccc(NC(=O)c3ccccc3C(=O)O)cc2s1 | – | – | 47 | –
O=C(CCCc1c[nH]c2ccccc12)NCc1ccccc1F | – | – | – | –
N=c1c(C(=O)NCCN2CCOCC2)cc2c(=O)n3ccccc3nc2n1Cc1ccc(F)cc1 | – | – | – | –
CCN1C(=O)/C(=C2/C=Cc3ccccc3N2C)OC1=S | – | – | – | –
O=C(Nc1nc(-c2ccc(Cl)cc2Cl)cs1)C1CCCO1 (stereo not drawn) | – | 54 | – | –
Cc1ccc(C(=O)NCCNc2ccc(Cl)cc2[N+](=O)[O-])o1 | – | · | – | –
Cc1ccc(-c2cc(C(=O)NCc3ccco3)c3ccccc3n2)s1 | – | · | 47 | –
CCOc1ccc2ccccc2c1/C=N\NC(=O)OC | – | – | – | –
CC(C)NC(=O)N1Cc2cc(C(=O)NC3CCCC3)nc(-c3cccc(-c4cccnc4)c3)c2[C@@H]1CCO | – | · | · | ·
CCSc1nnc(NC(=O)C2Cc3ccccc3CN2C(=O)c2ccco2)s1 (stereo not drawn) | – | · | 85 | –
CCCN(C)C1CN(Cc2cn(Cc3cccc(C(F)(F)F)c3)nn2)S(=O)(=O)C1 (stereo not drawn) | – | · | · | ·
OC(c1ccco1)c1nc(-c2ccc(F)c(Cl)c2)cs1 (stereo not drawn) | – | · | · | ·
CC1CCN(S(=O)(=O)c2ccc(NC(=O)Cc3cccs3)cc2)CC1 | – | – | 65 | –
SMILES | Tb MetRS inh | Lipid droplet | HCV core dimer | HCV NS3 hel inh
O=C(Nc1cccc(C(F)(F)F)c1)c1ccc2nc(-c3ccco3)c(-c3ccco3)nc2c1 | – | – | 74 | –
O=C1c2ccccc2NC2(CCCC2)N1O | – | – | – | –
Nc1nc(SCC(=O)N2N=C3/C(=C/c4ccco4)CCCC3C2c2ccco2)n[nH]1 (stereo not drawn) | – | – | 52 | –
COCCN=c1scc(-c2ccco2)n1/N=C/c1ccc(O)c(O)c1O | – | – | 54 | –
COc1ccccc1/C=C/C(=C1/C(=O)N(c2ccccc2)N=C1C)c1ccc(C)cc1 | – | 53 | – | –
COc1cc(CNc2ncnc3c2ncn3[C@H]2CN(Cc3ccc4c(c3)OCO4)C[C@@H](CO)O2)cc(OC)c1OC | – | · | · | ·
CCOC(=O)C1=C(CSc2nc3c(cc2C#N)CN(C)CC3)OC(N)=C(C#N)C1c1ccccc1 (stereo not drawn) | – | · | 52 | –
Cc1ccc(-c2c(C(=O)Nc3ccccc3C)c(C)[nH]c(=S)c2C#N)o1 | – | – | – | 39
CCCCCc1c(C)nc(Nc2ccccc2)[nH]c1=O | 7.8 | – | – | –
O=C1NC[C@H](Cc2ccc(O)cc2)N(CCc2cccc(F)c2)C1=O | – | · | · | ·

Screens: PubChem BioAssay, several laboratories
